From ChEMBL document CHEMBL3865799, “Synthesis of a series of novel dihydroartemisinin monomers and dimers containing chalcone as a linker and their anticancer activity” (Eur J Med Chem, 2016)

Columns and labels:
[1] = Cytotoxicity against human LS180 cells assessed as cell growth inhibition at 50 uM after 48 hrs by MTT assay; assay type: functional; settings: LS180, 48 h, read-out: GI
In short: (§1)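 Adherent lines at 70–75% confluence, grown at 37 °C in 5% CO2 with 10% FCS. Exposed 48 h to compound in DMSO (vehicle <0.2% v/v). MTT dye added 3 h before termination; formazan dissolved in DMSO, OD 570 nm with 620 nm reference. Growth inhibition expressed as % of untreated; IC50 taken from the dose series.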

HepG2 = assay: Selectivity index, ratio of IC50 for African green monkey Vero cells to IC50 for human HepG2 cells; assay type: functional
In short: (§2)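 Suspension cells were seeded at 1.5 × 10^4 per well and adherent lines at 70–75% confluence, then exposed to a range of concentrations. MTT was added 3 h before the end, formazan dissolved in DMSO, and OD read at 570 nm (reference 620 nm). Growth inhibition was taken relative to untreated cells. IC50 came from the MTT data; SI = IC50 in Vero cells / IC50 in the tumour line.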

[2] = Cytotoxicity against human LS180 cells assessed as cell growth inhibition at 10 uM after 48 hrs by MTT assay; assay type: functional; settings: LS180, 48 h, read-out: GI; in short: as §1
[3] = Cytotoxicity against human HepG2 cells assessed as cell growth inhibition after 48 hrs by MTT assay; assay type: functional, cell-based; settings: HepG2, 48 h; in short: as §1
[4] = Cytotoxicity against human MIAPaCa2 cells assessed as cell growth inhibition at 1 uM after 48 hrs by MTT assay; assay type: functional; settings: MIA PaCa-2, 48 h, read-out: GI; in short: as §1
[5] = Cytotoxicity against human LS180 cells assessed as cell growth inhibition at 1 uM after 48 hrs by MTT assay; assay type: functional; settings: LS180, 48 h, read-out: GI; in short: as §1
[6] = Cytotoxicity against human PC3 cells assessed as cell growth inhibition after 48 hrs by MTT assay; assay type: functional, cell-based; settings: PC-3, 48 h
In short: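 Exposed 48 h to compound in DMSO (vehicle <0.2% v/v). MTT dye added 3 h before termination; formazan dissolved in DMSO, OD 570 nm with 620 nm reference. Growth inhibition expressed as % of untreated; IC50 taken from the dose series.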

[7] = Cytotoxicity against human HL60 cells assessed as cell growth inhibition at 50 uM after 48 hrs by MTT assay; assay type: functional; settings: HL-60, 48 h, read-out: GI
In short: (§3)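 HL-60 suspension cells, 1.5 × 10^4 per well, grown at 37 °C in 5% CO2 with 10% FCS. Treated 48 h with compound in DMSO (vehicle <0.2% v/v). MTT added 3 h before the end. Formazan dissolved in DMSO and read at 570 nm (reference 620 nm). % growth inhibition computed against untreated cells; IC50 taken from the concentration series.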

[8] = Cytotoxicity against human LS180 cells assessed as cell growth inhibition at 0.5 uM after 48 hrs by MTT assay; assay type: functional; settings: LS180, 48 h, read-out: GI; in short: as §1
[9] = Aqueous solubility of the compound at pH 7; assay type: physicochemical
[10] = Cytotoxicity against human MIAPaCa2 cells assessed as cell growth inhibition at 0.5 uM after 48 hrs by MTT assay; assay type: functional; settings: MIA PaCa-2, 48 h, read-out: GI; in short: as §1
[11] = Cytotoxicity against human PC3 cells assessed as cell growth inhibition at 30 uM after 48 hrs by MTT assay; assay type: functional; settings: PC-3, 48 h, read-out: GI; in short: as §1
[12] = Cytotoxicity against human HL60 cells assessed as cell growth inhibition at 0.5 uM after 48 hrs by MTT assay; assay type: functional; settings: HL-60, 48 h, read-out: GI; in short: as §3
[13] = Lipophilicity, log P of the compound; assay type: physicochemical; settings: octanol/water
[14] = Cytotoxicity against human MIAPaCa2 cells assessed as cell growth inhibition at 10 uM after 48 hrs by MTT assay; assay type: functional; settings: MIA PaCa-2, 48 h, read-out: GI; in short: as §1
[15] = Cytotoxicity against human PC3 cells assessed as cell growth inhibition at 0.5 uM after 48 hrs by MTT assay; assay type: functional; settings: PC-3, 48 h, read-out: GI; in short: as §1
[16] = Cytotoxicity against human MIAPaCa2 cells assessed as cell growth inhibition at 50 uM after 48 hrs by MTT assay; assay type: functional; settings: MIA PaCa-2, 48 h, read-out: GI; in short: as §1
[17] = Cytotoxicity against human PC3 cells assessed as cell growth inhibition at 50 uM after 48 hrs by MTT assay; assay type: functional; settings: PC-3, 48 h, read-out: GI; in short: as §1
[18] = Cytotoxicity against human LS180 cells assessed as cell growth inhibition at 30 uM after 48 hrs by MTT assay; assay type: functional; settings: LS180, 48 h, read-out: GI; in short: as §1
[19] = Cytotoxicity against human HL60 cells assessed as cell growth inhibition at 1 uM after 48 hrs by MTT assay; assay type: functional; settings: HL-60, 48 h, read-out: GI; in short: as §3
[20] = Cytotoxicity against human HepG2 cells assessed as cell growth inhibition at 30 uM after 48 hrs by MTT assay; assay type: functional; settings: HepG2, 48 h, read-out: GI; in short: as §1
[21] = Cytotoxicity against human HL60 cells assessed as cell growth inhibition after 48 hrs by MTT assay; assay type: functional, cell-based; settings: HL-60, 48 h; in short: as §3
[22] = Cytotoxicity against human HepG2 cells assessed as cell growth inhibition at 50 uM after 48 hrs by MTT assay; assay type: functional; settings: HepG2, 48 h, read-out: GI; in short: as §1
[23] = Cytotoxicity against human MIAPaCa2 cells assessed as cell growth inhibition at 30 uM after 48 hrs by MTT assay; assay type: functional; settings: MIA PaCa-2, 48 h, read-out: GI; in short: as §1
[24] = Cytotoxicity against human HepG2 cells assessed as cell growth inhibition at 10 uM after 48 hrs by MTT assay; assay type: functional; settings: HepG2, 48 h, read-out: GI; in short: as §1
[25] = Cytotoxicity against human PC3 cells assessed as cell growth inhibition at 10 uM after 48 hrs by MTT assay; assay type: functional; settings: PC-3, 48 h, read-out: GI; in short: as §1
[26] = Selectivity index, ratio of IC50 for African green monkey Vero cells to IC50 for human LS180 cells; assay type: functional; in short: as §2
Vero [27] = assay: Selectivity index, ratio of IC50 for African green monkey Vero cells to IC50 for human HL60 cells; assay type: functional; in short: as §2
[28] = Cytotoxicity against human MIAPaCa2 cells assessed as cell growth inhibition after 48 hrs by MTT assay; assay type: functional, cell-based; settings: MIA PaCa-2, 48 h; in short: as §1
[29] = Cytotoxicity against human LS180 cells assessed as cell growth inhibition after 48 hrs by MTT assay; assay type: functional, cell-based; settings: LS180, 48 h; in short: as §1
[30] = Cytotoxicity against human HL60 cells assessed as cell growth inhibition at 10 uM after 48 hrs by MTT assay; assay type: functional; settings: HL-60, 48 h, read-out: GI; in short: as §3
[31] = Cytotoxicity against human PC3 cells assessed as cell growth inhibition at 1 uM after 48 hrs by MTT assay; assay type: functional; settings: PC-3, 48 h, read-out: GI; in short: as §1
[32] = Cytotoxicity against human HepG2 cells assessed as cell growth inhibition at 0.5 uM after 48 hrs by MTT assay; assay type: functional; settings: HepG2, 48 h, read-out: GI; in short: as §1
[33] = Cytotoxicity against human HepG2 cells assessed as cell growth inhibition at 1 uM after 48 hrs by MTT assay; assay type: functional; settings: HepG2, 48 h, read-out: GI; in short: as §1
Vero [34] = assay: Selectivity index, ratio of IC50 for African green monkey Vero cells to IC50 for human MIAPaCa2 cells; assay type: functional; in short: as §2
[35] = Cytotoxicity against human HL60 cells assessed as cell growth inhibition at 30 uM after 48 hrs by MTT assay; assay type: functional; settings: HL-60, 48 h, read-out: GI; in short: as §3
Vero [36] = assay: Selectivity index, ratio of IC50 for African green monkey Vero cells to IC50 for human PC3 cells; assay type: functional; in short: as §2

COc1cc(/C=C/C(=O)c2ccc(OCCO[C@H]3O[C@@H]4O[C@@]5(C)CC[C@H]6[C@H](C)CC[C@@H]([C@H]3C)[C@@]46OO5)cc2)cc(OC)c1OCCO[C@H]1O[C@@H]2O[C@@]3(C)CC[C@H]4[C@H](C)CC[C@@H]([C@H]1C)[C@@]24OO3
inhibition of growth at 50 µM [1]: 70.1%
Ratio IC50 (HepG2): 210
inhibition of growth at 10 µM [2]: 44.6%
IC50 [3]: 4 µM
inhibition of growth at 1 µM [4]: 38.1%
inhibition of growth at 1 µM [5]: 27.6%
IC50 [6]: 10 µM
inhibition of growth at 50 µM [7]: 86.1%
inhibition of growth at 0.5 µM [8]: 15.3%
solubility [9]: < 10 µg/mL
inhibition of growth at 0.5 µM [10]: 37.3%
inhibition of growth at 30 µM [11]: 57.6%
inhibition of growth at 0.5 µM [12]: 77.2%
logP [13]: 5.34 to 7.45
inhibition of growth at 10 µM [14]: 38.7%
inhibition of growth at 0.5 µM [15]: 34.5%
inhibition of growth at 50 µM [16]: 48.1%
inhibition of growth at 50 µM [17]: 57.9%
inhibition of growth at 30 µM [18]: 58.1%
inhibition of growth at 1 µM [19]: 83.9%
inhibition of growth at 30 µM [20]: 32.9%
IC50 [21]: 0.3 µM
inhibition of growth at 50 µM [22]: 33.8 to 58.1%
inhibition of growth at 30 µM [23]: 37.4 to 40.1%
inhibition of growth at 10 µM [24]: 59.1%
inhibition of growth at 10 µM [25]: 50.2%
Ratio IC50 [26]: 162
Ratio IC50 (Vero [27]): 88
IC50 [28]: > 50 µM
IC50 [29]: 16 µM
inhibition of growth at 10 µM [30]: 84.6%
inhibition of growth at 1 µM [31]: 45.9%
inhibition of growth at 0.5 µM [32]: 38.8%
inhibition of growth at 1 µM [33]: 41.5%
Ratio IC50 (Vero [34]): 100
inhibition of growth at 30 µM [35]: 85.4%
Ratio IC50 (Vero [36]): 210

C[C@H]1[C@@H](OCCOc2ccc(/C=C/C(=O)c3ccco3)cc2)O[C@@H]2O[C@@]3(C)CC[C@H]4[C@H](C)CC[C@@H]1[C@@]24OO3
inhibition of growth at 50 µM [1]: 28.3%
Ratio IC50 (HepG2): 68
inhibition of growth at 10 µM [2]: 26.9%
IC50 [3]: 22 µM
inhibition of growth at 1 µM [4]: 19.1%
inhibition of growth at 1 µM [5]: 25.7%
IC50 [6]: 24 µM
inhibition of growth at 50 µM [7]: 91.7%
inhibition of growth at 0.5 µM [8]: 20%
solubility [9]: < 10 µg/mL
inhibition of growth at 0.5 µM [10]: 18.4%
inhibition of growth at 30 µM [11]: 55.1 to 58.1%
inhibition of growth at 0.5 µM [12]: 38%
logP [13]: 5.34 to 7.45
inhibition of growth at 10 µM [14]: 26.2%
inhibition of growth at 0.5 µM [15]: 15.1%
inhibition of growth at 50 µM [16]: 77.5%
inhibition of growth at 50 µM [17]: 69.4%
inhibition of growth at 30 µM [18]: 26.9%
inhibition of growth at 1 µM [19]: 57.5%
inhibition of growth at 30 µM [20]: 25.2 to 67.3%
IC50 [21]: 0.7 µM
inhibition of growth at 50 µM [22]: 26.9 to 42.6%
inhibition of growth at 30 µM [23]: 39.8 to 67.3%
inhibition of growth at 10 µM [24]: 24.8%
inhibition of growth at 10 µM [25]: 43.4%
Ratio IC50 [26]: >200
Ratio IC50 (Vero [27]): 90
IC50 [28]: > 50 µM
IC50 [29]: > 50 µM
inhibition of growth at 10 µM [30]: 87.4%
inhibition of growth at 1 µM [31]: 15.8%
inhibition of growth at 0.5 µM [32]: 1%
inhibition of growth at 1 µM [33]: 14.7%
Ratio IC50 (Vero [34]): 59
inhibition of growth at 30 µM [35]: 89.1%
Ratio IC50 (Vero [36]): 94

COc1cccc2c1C(=O)c1c(O)c3c(c(O)c1C2=O)C[C@@](O)(C(=O)CO)C[C@@H]3O[C@H]1C[C@H](N)[C@H](O)[C@H](C)O1 [DOXORUBICIN]
IC50 [3]: 0.54 µM
IC50 [29]: 0.84 µM

Cc1cc(C(=O)/C=C/c2ccc(OCCO[C@H]3O[C@@H]4O[C@@]5(C)CC[C@H]6[C@H](C)CC[C@@H]([C@H]3C)[C@@]46OO5)cc2)ccc1OCCO[C@H]1O[C@@H]2O[C@@]3(C)CC[C@H]4[C@H](C)CC[C@@H]([C@H]1C)[C@@]24OO3
inhibition of growth at 50 µM [1]: 23.5%
inhibition of growth at 50 µM [7]: 70.4%
solubility [9]: < 10 µg/mL
inhibition of growth at 30 µM [11]: 6.4%
logP [13]: 5.34 to 7.45
inhibition of growth at 50 µM [16]: 49.2%
inhibition of growth at 50 µM [17]: 23.5%
inhibition of growth at 30 µM [18]: 7.1%
inhibition of growth at 30 µM [20]: 13.6%
inhibition of growth at 50 µM [22]: 20.7%
inhibition of growth at 30 µM [23]: 44.3%
inhibition of growth at 30 µM [35]: 68.9%
